Laboratory results published in ChEMBL document CHEMBL1921716, “Discovery of N-[2-hydroxy-6-(4-methoxybenzamido)phenyl]-4- (4-methyl-1,4-diazepan-1-yl)benzamide (darexaban, YM150) as a potent and orally available factor Xa inhibitor” (J Med Chem, 2011).

Assays:
Plasma [1] = test: Anticoagulant activity in mouse plasma assessed as concentration required to double the clotting time by coagulometric analysis; assay type: functional
Summary of the method: (§1)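 Citrated blood was spun at 3000 rpm for 10 min to give platelet-poor plasma, stored at −40 °C. Prothrombin time was read on a coagulometer at 37 °C with thromboplastin and compared with a distilled-water control. CT2 (concentration doubling clotting time) was estimated from each concentration–response curve. Each measurement was done three times and reported as the mean.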

Mus musculus [2] = test: Anticoagulant activity in mouse assessed as prothrombin time at 100 mg/kg, po measured after 0.5 hrs by coagulometric analysis relative to control; assay type: functional, ICR
Mus musculus [3] = test: Anticoagulant activity in mouse assessed as prothrombin time at 100 mg/kg, po measured after 2 hrs by coagulometric analysis relative to control; assay type: functional, ICR
Coagulation factor X [4] = target: T1, Coagulation factor X (Homo sapiens, UniProt P00742); test: Inhibition of human factor 10A using chromogenic substrate S2222 by absorbance measurement at 405 nm
[5] = Effective permeability of the compound after 2 hrs by PAMPA at pH 6.5; assay type: ADME; conditions: read-out: Peff
Summary of the method: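 Compound from a 10 mM DMSO stock was diluted to a final concentration of about 50 μM in buffer containing 10% DMSO. Donor was pH 6.5 and acceptor pH 7.4, separated by a filter coated with 20% lecithin in dodecane. Plates were incubated 2 h at 25 °C in saturated humidity. Both compartments were quantified by UV at 270–400 nm against standards, with mass balance, to give Pe (n = 2).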

[6] = Intrinsic clearance in CD1 mouse liver microsomes assessed as compound remaining at 0.2 uM after 30 mins; assay type: ADME, Microsome
[7] = Tmax in F344/DuCrlCrlj rat at 100 mg/kg, po; assay type: ADME, organism-based; set-up: dose 100 mg/kg, route oral; conditions: in vivo
Summary of the method: (§2)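 Male F344/DuCrlCrlj rats, 6 weeks old and nonfasted, received a single oral dose of 100 mg/kg as the monomaleate salt suspended in 0.5% methylcellulose, dose given as free form. Three rats per time point were bled at 0.5, 1, 2, 4, 8 and 24 h. Plasma was deproteinized with acetonitrile containing internal standards, and parent and glucuronide were measured by LC-MS/MS.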

[8] = Cmax in F344/DuCrlCrlj rat at 100 mg/kg, po; assay type: ADME, organism-based; set-up: dose 100 mg/kg, route oral; conditions: in vivo; summary of the method: as §2
[9] = AUC (0 to 24 hrs) in F344/DuCrlCrlj rat at 100 mg/kg, po; assay type: ADME, organism-based; set-up: time < 24 hr, dose 100 mg/kg, route oral; conditions: plasma; summary of the method: as §2
Plasma [10] = test: Anticoagulant activity in human plasma assessed as concentration required to double the clotting time by coagulometric analysis; assay type: functional; summary of the method: as §1
Coagulation factor X [11] = target: T1, Coagulation factor X; test: Inhibition of human factor 10A using chromogenic substrate S2222 by dixon plot analysis
Summary of the method: (§3)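 Human enzymes were used at final concentrations of 4.2 mU/mL FXa, 0.20 U/mL thrombin, 1.0 U/mL trypsin and 1.7 mU/mL plasma kallikrein. Substrates were S-2222 (FXa, trypsin), S-2238 (thrombin) and S-2302 (kallikrein). Reactions were started by adding enzyme, and hydrolysis was followed at 405 nm at 37 °C. Mode of inhibition came from Lineweaver–Burk plots and Ki from Dixon plots at several substrate concentrations. Values are means of four determinations.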

Trypsin = Trypsin (Homo sapiens, UniProt P07477+P07478+P35030); test: Inhibition of human trypsin using chromogenic substrate S2222 by dixon plot analysis plot; assay type: protein assay; summary of the method: as §3
Prothrombin = Prothrombin (Homo sapiens, UniProt P00734); test: Inhibition of human thrombin using chromogenic substrate S2238 by dixon plot analysis; summary of the method: as §3
Plasma kallikrein = Plasma kallikrein (Homo sapiens, UniProt P03952); test: Inhibition of human plasma kallikrein using chromogenic substrate S2302 by dixon plot analysis; summary of the method: as §3
Rattus norvegicus [12] = test: Tmax in F344/DuCrlCrlj rat at 100 mg/kg, po assessed as 3-[(4-methoxybenzoyl)amino]-2-{[4-(4-methyl-1,4-diazepan- 1-yl)benzoyl]amino}phenyl beta-D-glucopyranosiduronic acid level after 24 hrs by LC-MS/MS analysis; assay type: ADME, organism-based; set-up: dose 100 mg/kg, route oral; conditions: in vivo; summary of the method: as §2
Rattus norvegicus [13] = test: Cmax in F344/DuCrlCrlj rat at 100 mg/kg, po assessed as 3-[(4-methoxybenzoyl)amino]-2-{[4-(4-methyl-1,4-diazepan- 1-yl)benzoyl]amino}phenyl beta-D-glucopyranosiduronic acid level after 24 hrs by LC-MS/MS analysis; assay type: ADME, organism-based; set-up: dose 100 mg/kg, route oral; conditions: in vivo; summary of the method: as §2
Rattus norvegicus [14] = test: AUC (0 to 24 hrs) in F344/DuCrlCrlj rat at 100 mg/kg, po assessed as 3-[(4-methoxybenzoyl)amino]-2-{[4-(4-methyl-1,4-diazepan- 1-yl)benzoyl]amino}phenyl beta-D-glucopyranosiduronic acid level after 24 hrs by LC-MS/MS analysis; assay type: ADME, organism-based, Plasma; set-up: time < 24 hr, dose 100 mg/kg, route oral; conditions: in vivo; summary of the method: as §2

T1 sequence (P00742 41-179 limits assumed): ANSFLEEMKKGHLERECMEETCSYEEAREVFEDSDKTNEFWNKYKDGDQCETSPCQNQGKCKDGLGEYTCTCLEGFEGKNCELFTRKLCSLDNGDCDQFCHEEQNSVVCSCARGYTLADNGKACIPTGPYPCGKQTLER
T1 sequence (P00742 235-488 limits assumed): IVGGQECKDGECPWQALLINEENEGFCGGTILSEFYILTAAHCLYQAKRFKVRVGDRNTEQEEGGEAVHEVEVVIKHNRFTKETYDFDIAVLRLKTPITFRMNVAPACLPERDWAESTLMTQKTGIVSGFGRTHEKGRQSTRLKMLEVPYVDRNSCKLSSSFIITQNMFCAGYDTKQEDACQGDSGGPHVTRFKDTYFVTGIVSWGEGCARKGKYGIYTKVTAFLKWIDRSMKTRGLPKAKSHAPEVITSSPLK
Plasma kallikrein, sequence (P03952 20-390 limits assumed): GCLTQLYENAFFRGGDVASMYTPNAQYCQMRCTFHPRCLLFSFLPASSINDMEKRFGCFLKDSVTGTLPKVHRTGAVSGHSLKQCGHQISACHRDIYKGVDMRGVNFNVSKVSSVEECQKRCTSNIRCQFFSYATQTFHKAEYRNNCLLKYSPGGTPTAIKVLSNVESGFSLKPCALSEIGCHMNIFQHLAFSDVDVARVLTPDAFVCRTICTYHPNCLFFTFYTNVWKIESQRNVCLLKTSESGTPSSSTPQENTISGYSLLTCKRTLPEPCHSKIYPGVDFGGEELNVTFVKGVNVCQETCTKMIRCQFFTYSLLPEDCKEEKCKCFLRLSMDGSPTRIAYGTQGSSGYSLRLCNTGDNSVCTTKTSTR
Plasma kallikrein, sequence (P03952 391-638 limits assumed): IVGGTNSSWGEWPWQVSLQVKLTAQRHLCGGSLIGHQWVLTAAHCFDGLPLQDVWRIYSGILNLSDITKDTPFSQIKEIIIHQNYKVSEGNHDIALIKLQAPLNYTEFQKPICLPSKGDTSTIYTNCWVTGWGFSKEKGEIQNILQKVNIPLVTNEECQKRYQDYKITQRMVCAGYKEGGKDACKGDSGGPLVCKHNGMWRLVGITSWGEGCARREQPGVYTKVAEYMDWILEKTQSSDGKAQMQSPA

Row | Structure (SMILES) | IC50 (Coagulation factor X [4]) [nM] | CD (Plasma [1]) [µM] | fold change (FC) (Mus musculus [2]) | fold change (FC) (Mus musculus [3]) | also measured
1 | COc1ccc(C(=O)Nc2cccc(OCC(=O)O)c2NC(=O)c2ccc(N3CCCN(C)CC3)cc2)cc1 | 123 | 2.8 | 0.99 | 0.98 | 
2 | COc1ccc(C(=O)Nc2cccc(F)c2NC(=O)c2ccc(N3CCCN(C)CC3)cc2)cc1 | 155 | 4.3 | 1.43 | 1.22 | 
3 | COc1ccc(C(=O)Nc2ccccc2NC(=O)c2ccc(OC)cc2)cc1 | 4220 |  |  |  | 
4 | CSc1ccc(C(=O)Nc2cccc(O)c2NC(=O)c2ccc(N3CCCN(C)CC3)cc2)cc1 | 1440 |  |  |  | 
5 | COc1ccc(C(=O)Nc2ccc(OC)cc2NC(=O)c2ccc(OC)cc2)cc1 | 6220 |  |  |  | 
6 | CN1CCCN(c2ccc(C(=O)Nc3c(O)cccc3NC(=O)c3ccc(O)cc3)cc2)CC1 | 6140 |  |  |  | 
7 | COc1ccc(C(=O)Nc2cccc(OCCO)c2NC(=O)c2ccc(N3CCCN(C)CC3)cc2)cc1 | 106 | 3 | 1.36 | 1.31 | 
8 | COc1ccc(NC(=O)c2ccccc2NC(=O)c2ccc(N3CCCN(C)CC3)cc2)cc1 | 140 | 5.9 | 1.02 | 0.98 | 
9 | COc1ccc(C(=O)Nc2cc(O)ccc2NC(=O)c2ccc(N3CCCN(C)CC3)cc2)cc1 | 157 | 4.7 | 1.02 | 1.01 | 
10 | COc1ccc(C(=O)Nc2cccc(O)c2NC(=O)c2ccc(N3CCCN(C)CC3)cc2)cc1.O=C(O)/C=C\C(=O)O |  |  |  |  | Tmax [7]: 2 h; Cmax [8]: 175 ng/mL; AUC(0-t) at 24 h [9]: 1290 ng·h/mL
11 | CN1CCCN(c2ccc(C(=O)Nc3c(O)cccc3NC(=O)c3ccc(F)cc3)cc2)CC1 | 349 |  |  |  | 
12 | COc1ccc(C(=O)Nc2ccccc2NC(=O)c2ccc(N3CCCN(C)CC3)cc2)cc1 | 103 | 2.8 | 1.38 | 1.39 | Papp at 2 h [5]: 42 ×10⁻⁶ cm/s; CLint scaled at 0.2 µM [6]: 2050 mL/min/kg
13 | COc1ccc(C(=O)Nc2cc(OC)ccc2NC(=O)c2ccc(N3CCCN(C)CC3)cc2)cc1 | 118 | 7.1 | 1.25 | 1.34 | 
14 | COc1ccc(C(=O)Nc2c(NC(=O)c3ccc(N4CCCN(C)CC4)cc3)cccc2OC)cc1 | 213 | 13 |  |  | 
15 | COc1ccc(C(=O)Nc2ccccc2C(=O)Nc2ccc(N3CCCN(C)CC3)cc2)cc1 | 539 |  |  |  | 

Further compounds by falling IC50 (Coagulation factor X [4]), results first:

Row | IC50 (Coagulation factor X [4]) [nM] | Structure (SMILES) | CD (Plasma [1]) [µM] | fold change (FC) (Mus musculus [2]) | fold change (FC) (Mus musculus [3]) | also measured
16 | 99.2 | COc1ccc(C(=O)Nc2cccc(C(=O)O)c2NC(=O)c2ccc(N3CCCN(C)CC3)cc2)cc1 | 9 | 1.05 | 1.08 | 
17 | 86.1 | COc1ccc(C(=O)Nc2cccc(O)c2NC(=O)c2ccc(N3CCCN(C)CC3)cc2)s1 | 3.8 | 2.17 | 1.9 | 
18 | 73.4 | COc1ccc(C(=O)Nc2ccc(OC)cc2NC(=O)c2ccc(N3CCCN(C)CC3)cc2)cc1 | 7.5 | 1.35 | 1.38 | 
19 | 64.2 | CN1CCCN(c2ccc(C(=O)Nc3c(O)cccc3NC(=O)c3ccc(Cl)cc3)cc2)CC1 | 5.3 | 1.42 | 1.32 | 
20 | 62.6 | COc1ccc(C(=O)Nc2cccc(OC)c2NC(=O)c2ccc(N3CCCN(C)CC3)cc2)cc1 | 3.7 | 1.5 | 1.32 | Papp at 2 h [5]: 47.5 ×10⁻⁶ cm/s; CLint scaled at 0.2 µM [6]: 2200 mL/min/kg
21 | 59.8 | CN1CCCN(c2ccc(C(=O)Nc3c(O)cccc3NC(=O)c3ccc(Br)cc3)cc2)CC1 | 6.7 | 1.41 | 1.62 | 
22 | 54.6 | COc1ccc(C(=O)Nc2cccc(O)c2NC(=O)c2ccc(N3CCCN(C)CC3)cc2)cc1 [DAREXABAN] | 4.1 | 3.49 | 2.09 | CD (Plasma [10]): 1.2 µM; Ki (Coagulation factor X [11]): 31 nM; Ki (Trypsin): > 100000 nM; Ki (Prothrombin): > 100000 nM; Ki (Plasma kallikrein): 11000 nM; Papp at 2 h [5]: 30 ×10⁻⁶ cm/s; CLint scaled at 0.2 µM [6]: 1910 mL/min/kg
23 | 50.3 | COc1ccc(C(=O)Nc2ccc(O)cc2NC(=O)c2ccc(N3CCCN(C)CC3)cc2)cc1 | 1.4 | 1.04 | 1 | Papp at 2 h [5]: < 0.3 ×10⁻⁶ cm/s; CLint scaled at 0.2 µM [6]: 1700 mL/min/kg
24 | 41.4 | CN1CCCN(c2ccc(C(=O)Nc3c(O)cccc3NC(=O)c3ccc(Br)s3)cc2)CC1 | 7.1 | 1.53 | 1.22 | 
25 | 41.3 | CN1CCCN(c2ccc(C(=O)Nc3c(O)cccc3NC(=O)c3ccc(Cl)s3)cc2)CC1 | 5.8 | 1.48 | 1.27 | 
26 | 31.1 | COc1ccc(C(=O)Nc2ccc(C(=O)O)cc2NC(=O)c2ccc(N3CCCN(C)CC3)cc2)cc1 | 1.7 | 1 | 1 | 
27 | 28.6 | COc1ccc(C(=O)Nc2cccc(O[C@@H]3O[C@H](C(=O)O)[C@@H](O)[C@H](O)[C@H]3O)c2NC(=O)c2ccc(N3CCCN(C)CC3)cc2)cc1 | 2.5 |  |  | CD (Plasma [10]): 0.95 µM; Ki (Coagulation factor X [11]): 20 nM; Ki (Trypsin): > 100000 nM; Ki (Prothrombin): > 100000 nM; Ki (Plasma kallikrein): 17000 nM; Papp at 2 h [5]: < 0.2 ×10⁻⁶ cm/s; CLint scaled at 0.2 µM [6]: 90.6 mL/min/kg; Tmax (Rattus norvegicus [12]): 0.5 h; Cmax (Rattus norvegicus [13]): 9439.5 ng/mL; AUC (Rattus norvegicus [14]): 38539.2 ng·h/mL
